Experiments:
P388 [1] = assay: (§1) Average increase in life span of treated animals over control groups of tumor-bearing untreated animals when given at optimal dose; NA means no significant activity (in vivo); format: functional, organism-based; conditions: Mus musculus
Procedure, shortened: (§2)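 Mice received drug ip as a solution in 0.1 mL 30% v/v EtOH/water at the optimal dose. For P388, 10^6 cells were inoculated ip and drug given on days 1, 5 and 9. For LL, 10^6 cells were inoculated iv and drug given on days 5, 9 and 13. ILS is the mean life-span increase over untreated tumor-bearing controls, significant above 20% (P388) or 40% (LL). Groups were of six. NA means no significant activity up to acutely toxic doses.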

L1210 [2] = assay: Nanomolar concentration required to reduce the growth of L1210 cells in culture to 50% of control values after 70 h (in vitro); format: functional, cell-based; conditions: Mus musculus, L1210, 70 h
Procedure, shortened: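 L1210 cells were grown in culture with drug for 70 h. IC50 is the drug concentration (nM) reducing growth to 50% of control values.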

P388 [3] = assay: Optimal dose in mg/kg administered intraperitoneally on days 1,5 and 9 required to inhibit the growth of P388 leukemia cells was determined (in vivo); format: functional, Mus musculus
Procedure, shortened: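 Mice were inoculated ip with 10^6 P388 cells. Drug was given ip as a solution in 0.1 mL 30% v/v EtOH/water on days 1, 5 and 9. The optimal dose (mg/kg per day) is the one giving maximal increase in life span; survivors were scored at 50 days, in groups of six.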

[4] = Lipophilicity (HPLC); format: physicochemical
L1210 [5] = assay: Tested for comparative cytotoxicity as ratio of IC50 value, relative to 3-substituted derivative (1.00).; format: functional, Mus musculus
L1210 [6] = assay: Tested for comparative cytotoxicity as ratio of IC50 value, relative to OMe derivative (1.00).; format: functional, Mus musculus
[7] = system: Lewis lung carcinoma cell line; assay: as §1; format: functional, organism-based; conditions: Mus musculus; procedure, shortened: as §2
[8] = system: Lewis lung carcinoma cell line; assay: Optimal dose required after intraperitoneal administration on days 5,9 and 13 to inhibit the growth of lewis lung carcinoma (LL) cells was determined (in vivo); format: functional, Mus musculus
Procedure, shortened: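 Mice were inoculated iv with 10^6 Lewis lung cells. Drug was given ip in 0.1 mL 30% v/v EtOH/water on days 5, 9 and 13. The optimal dose (mg/kg per day) is the one giving maximal increase in life span; survivors were scored at 60 days, in groups of six.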

P388 [9] = assay: (§3) Average increase in life span of treated animals over control groups of tumor-bearing untreated animals when given at optimal dose (in vivo); format: functional, Mus musculus
Procedure, shortened: (§4)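 Mice inoculated ip with 10^6 P388 cells (drug ip on days 1, 5, 9) or iv with 10^6 Lewis lung cells (drug ip on days 5, 9, 13). Drug given as a solution in 0.1 mL 30% v/v EtOH/water, in mg/kg per day. Value is the average life-span increase versus untreated tumor-bearing controls at the optimal dose. Significance thresholds: ILS >20% (P388), >40% (LL). Groups of six.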

[10] = system: Lewis lung carcinoma cell line; assay: as §3; format: functional, Mus musculus; procedure, shortened: as §4
[11] = system: Lewis lung carcinoma cell line; assay: Average increase in life span of treated animals over control groups of tumor-bearing untreated animals when given at optimal dose of 25 mg/kg/day; NA means no significant activity (in vivo); format: functional, organism-based; conditions: Mus musculus, in the assay text read “225 mg/kg/day” for “25 mg/kg/day”; procedure, shortened: as §2
P388 [12] = assay: Average increase in life span of treated animals over control groups of tumor-bearing untreated animals when given at optimal dose of 150 mg/kg/day;NA means no significant activity (in vivo); format: functional, organism-based; conditions: Mus musculus; procedure, shortened: as §2
[13] = system: Lewis lung carcinoma cell line; assay: Average increase in life span of treated animals over control groups of tumor-bearing untreated animals when given at optimal dose;NA means no significant effect (in vivo); format: functional, organism-based; conditions: Mus musculus; procedure, shortened: as §2

SMILES | IC50 (L1210 [2]) [nM] | OD (P388 [3]) [mg/kg/day] | Rm [4] | Ratio (L1210 [5]) | Ratio (L1210 [6]) | OD [8] [mg/kg/day] | ILS max (P388 [9]) | further results
COc1ccc(C(=O)NCCN(C)C)c2nc3ccccc3nc12 | 550 | 225 | -0.41 |  |  |  |  | ILSmax (P388 [1]): Not significant
NC(=O)c1cccc2nc3c(Cl)cccc3nc12 |  |  |  | 5 | 0.6 |  |  | 
COc1ccc2nc3c(C(=O)NCCN(C)C)cccc3nc2c1 | 4100 | 100 | -0.27 |  |  | 150 |  | ILSmax (P388 [1]): Not significant; ILSmax [7]: Not significant
COc1cccc2nc3cccc(C(=O)NCCN(C)C)c3nc12 | 48 | 100 | -0.42 |  |  | 100 | 106 | ILS max [10]: 128
Cc1ccc2nc3cccc(C(=O)NCCN(C)C)c3nc2c1 | 630 | 150 | -0.2 |  |  | 225 | 60 | ILS max [10]: 81
COc1ccc(C(N)=O)c2nc3ccccc3nc12 |  |  |  | 0.6 | 1 |  |  | 
Cc1cc(C(N)=O)c2nc3ccccc3nc2c1 |  |  |  | 1 | 0.5 |  |  | 
NC(=O)c1cccc2nc3cc(Cl)ccc3nc12 |  |  |  | 7.1 | 0.3 |  |  | 
CN(C)CCNC(=O)c1cccc2nc3cccc(Cl)c3nc12 | 11 | 30 | -0.37 |  |  | 45 | 61 | ILS max [10]: 124
COc1cccc2nc3cccc(C(N)=O)c3nc12 |  |  |  | 0.05 | 1 |  |  | 
CN(C)CCNC(=O)c1cccc2nc3ccc4ccccc4c3nc12 | 33 | 30 | -0.05 |  |  | 45 | 98 | ILS max [10]: 56
CN(C)CCNC(=O)c1cccc2nc3c(ccc4ccccc43)nc12 | 310 | 45 | -0.32 |  |  | 45 | 29 | ILS max [7]: Not significant
CN(C)CCNC(=O)c1cccc2nc3c(Cl)cccc3nc12 | 780 | 150 | -0.18 |  |  | 150 | 56 | ILS max [10]: 49
Cc1ccc2nc3c(C(N)=O)cccc3nc2c1 |  |  |  | 3.7 | 0.4 |  |  | 
Cc1cccc2nc3c(C(=O)NCCN(C)C)cccc3nc12 | 820 | 150 | -0.01 |  |  | 150 | 58 | ILS max [7]: Not significant
COc1cccc2nc3c(C(=O)NCCN(C)C)cccc3nc12 | 5000 | 150 | -0.44 |  |  |  |  | ILSmax (P388 [1]): Not significant
CN(C)CCCNC(=O)c1cccc2nc3ccccc3nc12 | 1500 | 150 | -0.21 |  |  | 225 |  | ILSmax [11]: Not significant; ILSmax (P388 [12]): Not significant
COc1ccc2nc3c(C(N)=O)cccc3nc2c1 |  |  |  | 5 | 1 |  |  | 
CN(C)CCNC(=O)c1cccc2nc3cc(Cl)ccc3nc12 | 1140 | 65 | -0.13 |  |  | 65 | 20 | ILSmax [7]: Not significant
Cc1ccc(C(N)=O)c2nc3ccccc3nc12 |  |  |  | 1 | 0.7 |  |  | 
CN(C)CCNC(=O)c1cc2ccccc2c2nc3ccccc3nc12 | 170 | 65 | 0.11 |  |  | 65 | 84 | ILS max [7]: Not significant
Cc1ccc(C(=O)NCCN(C)C)c2nc3ccccc3nc12 | 400 | 100 | 0.08 |  |  | 150 | 28 | ILS max [13]: Not significant

SMILES | IC50 (L1210 [2]) [nM] | OD (P388 [3]) [mg/kg/day] | Rm [4] | Ratio (L1210 [5]) | Ratio (L1210 [6]) | OD [8] [mg/kg/day] | ILS max (P388 [9]) | further results
CN(C)CCNC(=O)c1cccc2nc3ccc(Cl)cc3nc12 | 670 | 100 | -0.2 |  |  | 100 | 64 | ILS max [10]: 64
COc1cccc2nc3c(C(N)=O)cccc3nc12 |  |  |  | 6 | 1 |  |  | 
Cc1cc(C(=O)NCCN(C)C)c2nc3ccccc3nc2c1 | 410 | 225 | -0.15 |  |  | 225 | 91 | ILS max [10]: 158
CN(C)CCNC(=O)c1cc(Cl)cc2nc3ccccc3nc12 | 160 | 150 | -0.06 |  |  | 150 | 106 | ILS max [10]: 63
COc1ccc2nc3cccc(C(N)=O)c3nc2c1 |  |  |  | 1.4 | 1 |  |  | 
NC(=O)c1cccc2nc3cccc(Cl)c3nc12 |  |  |  | 0.07 | 0.2 |  |  | 
COc1ccc2nc3cccc(C(=O)NCCN(C)C)c3nc2c1 | 1050 | 100 | -0.33 |  |  | 150 | 39 | ILS max [7]: Not significant
Cc1ccc2nc3cccc(C(N)=O)c3nc2c1 |  |  |  | 1.5 | 0.9 |  |  | 
O=C(NCCNCCO)c1cccc2nc3ccccc3nc12 | 2000 | 65 | -0.32 |  |  | 65 |  | ILS max (P388 [1]): Not significant; ILS max [7]: Not significant
CCN(CC)CCNC(=O)c1cccc2nc3ccccc3nc12 | 2100 | 225 | 0.09 |  |  | 150 | 43 | ILS max [7]: Not significant
Cc1ccc2nc3c(C(=O)NCCN(C)C)cccc3nc2c1 | 1500 | 150 | -0.18 |  |  | 100 | 29 | ILS max [7]: Not significant
NC(=O)c1cc(Cl)cc2nc3ccccc3nc12 |  |  |  | 1 | 0.4 |  |  | 
CN(C)CCNC(=O)c1cccc2nc3ccccc3nc12 | 1400 | 150 | -0.29 |  |  | 150 | 88 | ILS max [10]: 57
COc1cc(C(N)=O)c2nc3ccccc3nc2c1 |  |  |  | 1 | 1 |  |  | 
NC(=O)c1cccc2nc3ccc(Cl)cc3nc12 |  |  |  | 4.2 | 0.6 |  |  | 
CN(C)CCNC(=O)c1c(Cl)ccc2nc3ccccc3nc12 | 14900 | 100 | -0.27 |  |  |  |  | ILSmax (P388 [1]): Not significant
Cc1cccc2nc3cccc(C(N)=O)c3nc12 |  |  |  | 0.1 | 0.9 |  |  | 
O=C(NCCN1CCOCC1)c1cccc2nc3ccccc3nc12 | 11000 | 225 | -0.21 |  |  | 225 |  | ILSmax (P388 [1]): Not significant; ILSmax [7]: Not significant
COc1ccc2nc3ccccc3nc2c1C(=O)NCCN(C)C | 1620 | 225 | -0.5 |  |  | 225 | 33 | ILS max [10]: 43
Cc1cccc2nc3c(C(N)=O)cccc3nc12 |  |  |  | 2 | 0.6 |  |  | 
Cc1cccc2nc3cccc(C(=O)NCCN(C)C)c3nc12 | 42 | 65 | -0.23 |  |  | 65 | 45 | ILS max [10]: 62
COc1cc(C(=O)NCCN(C)C)c2nc3ccccc3nc2c1 | 830 | 100 | -0.25 |  |  | 150 | 22 | ILS max [7]: Not significant

From ChEMBL document CHEMBL1123882, “Potential antitumor agents. 51. Synthesis and antitumor activity of substituted phenazine-1-carboxamides” (J Med Chem, 1987)
